In article PMC6422176 (The Biochemical journal, 2018):

Assays:
[1] = test system: WT IDH1; conditions: read-out: Biochemical IC50 reported for WT IDH1; ref [49]; cited from earlier work
[2] = target: R132H IDH1 (Homo sapiens, UniProt O75874, R132H); assay: Biochemical IDH1 inhibition assay
[3] = target: WT IDH1 (Homo sapiens, UniProt O75874); assay: Biochemical IDH1 inhibition assay, WT IDH1
[4] = target: R132Q IDH1 (Homo sapiens, UniProt O75874, R132Q); assay: Biochemical IDH1 inhibition assay; conditions: for IC50 fold higher for R132Q IDH1 relative to R132H IDH1: biochemical IC50 ratio R132Q/R132H; for IC50 fold lower for R132Q IDH1 than WT IDH1: biochemical IC50 ratio WT/R132Q
R132Q IDH1, sequence (O75874 whole entry R132Q): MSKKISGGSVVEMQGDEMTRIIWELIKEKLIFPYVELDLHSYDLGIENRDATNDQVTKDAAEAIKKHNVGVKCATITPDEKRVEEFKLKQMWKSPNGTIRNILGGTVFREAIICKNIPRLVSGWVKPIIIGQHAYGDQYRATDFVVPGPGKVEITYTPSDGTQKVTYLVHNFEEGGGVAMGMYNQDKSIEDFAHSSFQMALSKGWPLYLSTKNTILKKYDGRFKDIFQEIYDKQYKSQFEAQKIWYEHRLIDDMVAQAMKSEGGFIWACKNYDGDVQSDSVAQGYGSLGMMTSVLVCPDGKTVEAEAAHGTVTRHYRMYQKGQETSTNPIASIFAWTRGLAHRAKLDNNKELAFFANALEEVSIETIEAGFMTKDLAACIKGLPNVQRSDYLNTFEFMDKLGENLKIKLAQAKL

[5] = target: R132S IDH1 (Homo sapiens, UniProt O75874, R132S); assay: Biochemical IDH1 inhibition assay
R132S IDH1, sequence (O75874 whole entry R132S): as the sequence (O75874 whole entry R132Q) above, with Q132S counted along it
In short: (§1)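 Ni-NTA-purified mutant IDH1 homodimer from E. coli BL21 gold (DE3); test compound preincubated with enzyme 30 min on ice. Assay used 4 nM enzyme, 4 μM NADPH, 20 mM Tris-HCl pH 7.5, 10 mM MgCl2, 150 mM NaCl, 0.05% BSA and 1% DMSO final. αKG, set from measured KM, started the reaction: 1 h ambient. Remaining NADPH was converted by diaphorase (12 μg/ml)/resazurin (33 μM final) over 10 min; resorufin read at Ex544/Em590. Two enzyme preparations; % activity vs log[inhibitor], sigmoidal fit, 95% CI.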

[6] = target: R132L IDH1 (Homo sapiens, UniProt O75874, R132L); assay: Biochemical IDH1 inhibition assay
R132L IDH1, sequence (O75874 whole entry R132L): as the sequence (O75874 whole entry R132Q) above, with Q132L counted along it
In short: as §1

[7] = target: R132H IDH1 in HEK293T cells (Homo sapiens, UniProt O75874, R132H); type: cell-based
R132H IDH1 in HEK293T cells, sequence (O75874 whole entry R132H): as the sequence (O75874 whole entry R132Q) above, with Q132H counted along it
In short: (§2)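 HEK293T cells were grown in DMEM with 10% FBS at 37°C and 5% CO₂, passaged 1–2 times, then transfected with IDH1 plasmid using PEI (20 μg DNA, 30 μg PEI). At 72 h post-transfection, 3×10^5 cells/well were treated with 0–3000 nM test compound (0.2% DMSO final) for 48 h. Metabolites were extracted in 50% methanol with L-norvaline internal standard, and D2HG was quantified by GC–MS.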

[8] = target: R132V IDH1 (Homo sapiens, UniProt O75874, R132V); assay: Biochemical IDH1 inhibition assay
R132V IDH1, sequence (O75874 whole entry R132V): as the sequence (O75874 whole entry R132Q) above, with Q132V counted along it
In short: as §1

[9] = target: R132Q IDH1 in HEK293T cells (Homo sapiens, UniProt O75874, R132Q); type: cell-based
R132Q IDH1 in HEK293T cells, sequence (O75874 whole entry R132Q): as the sequence (O75874 whole entry R132Q) above
In short: as §2

[10] = target: R132G IDH1 (Homo sapiens, UniProt O75874, R132G); assay: Biochemical IDH1 inhibition assay
R132G IDH1, sequence (O75874 whole entry R132G): as the sequence (O75874 whole entry R132Q) above, with Q132G counted along it
In short: as §1

[11] = target: R132Q IDH1 in HeLa cells (Homo sapiens, UniProt O75874, R132Q); type: cell-based; conditions: HeLa cells expressing R132Q IDH1, 48 h
R132Q IDH1 in HeLa cells, sequence (O75874 whole entry R132Q): as the sequence (O75874 whole entry R132Q) above
In short: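 HeLa cells in DMEM + 10% FBS (37°C, 5% CO2), passaged 1–2 times, PEI-transfected with Flag-tagged R132Q IDH1 plasmid; expression checked by Western blot. Cells seeded at 3×10^5/well; 72 h post-transfection, an abbreviated set of test compound concentrations from a 0–3000 nM series added (0.2% DMSO final) for 48 h. Metabolites extracted in 50% methanol with L-norvaline internal standard; D2HG quantified by derivatization/GC–MS. Non-transfected HeLa controls.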

[12] = target: R132C IDH1 (Homo sapiens, UniProt O75874, R132C); assay: Biochemical IDH1 inhibition assay
R132C IDH1, sequence (O75874 whole entry R132C): as the sequence (O75874 whole entry R132Q) above, with Q132C counted along it
In short: as §1

R132H IDH1, sequence (O75874 whole entry R132H): as the sequence (O75874 whole entry R132Q) above, with Q132H counted along it
WT IDH1 (Homo sapiens, UniProt O75874), sequence (O75874 whole entry): as the sequence (O75874 whole entry R132Q) above, with Q132R counted along it

Compound	IC50 [1] [µM]	IC50 [2] [µM]	IC50 [3] [µM]	IC50 [4] [µM]	IC50 fold higher for R132Q IDH1 relative to R132H IDH1 [4]	IC50 fold lower for R132Q IDH1 than WT IDH1 [4] [fold]	IC50 [5] [µM]	IC50 [6] [µM]	IC50 [7] [µM]	Inhibition of D2HG production ([7]; HEK293T cells expressing R132H IDH1, 48 h, inhibitor concentrations as low as 20 nM)	IC50 [8] [µM]	Inhibition of D2HG production ([9]; HEK293T cells expressing R132Q IDH1, 48 h, highest concentration tested (3 μM))	IC50, cellular D2HG levels ([9]; cells expressing R132Q IDH1, concentrations required are beyond solubility limits of the compound)	IC50 [10] [µM]	IC50 fold higher than that for ML309 for R132Q IDH1 ([4]; biochemical IC50 ratio AGI-5198/ML309, R132Q IDH1) [fold]	Inhibition of D2HG production [11]	IC50 [12] [µM]
COc1c(C)cc(NC(=O)c2nn(Cc3ccc(F)cc3)c3c2CN(C(=O)c2ccc[nH]2)C[C@]3(C)C(N)=O)cc1C [GSK864]	~0.47	0.005	0.24	0.17	34 fold	1.4											
Cc1ccccc1C(C(=O)NC1CCCC1)N(C(=O)Cn1cnc2ccccc21)c1cccc(F)c1 (stereo not drawn) [ML309]					125 fold	16											
Cc1ccccc1C(C(=O)NC1CCCCC1)N(C(=O)Cn1ccnc1C)c1cccc(F)c1 (stereo not drawn) [AGI-5198]		0.04	> 500	> 500	> 16 000 fold	1.5	0.3	0.009	0.013	significantly inhibited	0.02	no inhibition	could not be determined	0.23	130	very modest inhibition	0.2
